Key:
Mus musculus [1] = experiment: Antinociceptive activity against acetic acid-induced writhing response in iv dosed CD1 mouse after 20 mins; type: functional
Method in brief: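 CD1 mice received the compound intravenously at doses of 4 to 25 before the acetic acid-induced abdominal constriction (writhing) test. Writhing inhibition was scored 20 min after dosing and ED₅₀ was taken from the dose-response. A separate arm was pretreated with the delta-selective antagonist naltrindole.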

Rattus norvegicus [2] = experiment: Antihyperalgesic activity against carrageenan-induced inflammatory hyperalgesia in iv dosed Sprague-Dawley rat after 30 mins; type: functional
Method in brief: (§1)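 Sprague-Dawley rats with carrageenan-induced inflammatory hyperalgesia received the compound intravenously across a dose range of 3 to 30. Antinociceptive reversal was measured 30 min after dosing.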

[3] = Bioavailability in rat; type: ADME, organism-based; conditions: in vivo
[4] = Half life in rat; type: ADME, organism-based; conditions: in vivo
Rattus norvegicus [5] = experiment: Toxicity in Sprague-Dawley rat assessed convulsant activity at 3 to 30 umol/kg, iv after 30 mins; type: organism-based; conditions: in vivo, 0.5 h
Method in brief: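 Sprague-Dawley rats were watched for convulsions during the carrageenan hyperalgesia experiment, at the intravenous doses used there (3 to 30) and 30 min after dosing.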

Mus musculus [6] = experiment: Toxicity in CD1 mouse assessed convulsant activity at 4 to 25 umol/kg, iv after 20 mins; type: organism-based; conditions: in vivo
Method in brief: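 CD1 mice were watched for convulsions during the acetic acid writhing experiment, at the intravenous doses used there (4 to 25) and 20 min after dosing.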

Mus musculus [7] = experiment: Toxicity in CD1 mouse assessed hyperactivity at above 30 umol/kg, iv after 20 mins; type: organism-based; conditions: in vivo
Rattus norvegicus [8] = experiment: Antihyperalgesic activity against carrageenan-induced inflammatory hyperalgesia in Sprague-Dawley rat at 30 umol/kg, iv after 30 mins; type: functional; method in brief: as §1
Rattus norvegicus [9] = experiment: Toxicity in Sprague-Dawley rat assessed hyperactivity at above 30 umol/kg, iv after 30 mins; type: organism-based; conditions: in vivo, 0.5 h

## CN1CC[C@]23c4c5ccc(O)c4O[C@H]2[C@@H](O)C=C[C@H]3[C@H]1C5 [MORPHINE]
Mus musculus [1]
  Activity: 1.5 µmol/kg
Rattus norvegicus [2]
  Activity: 3.1 µmol/kg

## CCN(CC)C(=O)c1ccc(N(c2cccc(O)c2)C2CCN(CCc3ccccc3)CC2)cc1
[3]
  bioavailability: 25%
[4]
  half-life: 48 min
Rattus norvegicus [5]
  Activity: Non-toxic
Mus musculus [6]
  Activity: Non-toxic
Rattus norvegicus [2]
  Activity: Dose-dependent effect
Rattus norvegicus [2]; Rattus norvegicus, Sprague-Dawley, iv, 0.5 h
  ED50: 17.5 µmol/kg
Mus musculus [7]
  Activity: Non-toxic
Rattus norvegicus [8]
  Activity: 60%
Rattus norvegicus [9]
  Activity: Non-toxic

— ChEMBL document CHEMBL1156083, “N,N-Diethyl-4-[(3-hydroxyphenyl)(piperidin-4-yl)amino] benzamide derivatives: the development of diaryl amino piperidines as potent delta opioid receptor agonists with in vivo anti-nociceptive activity in rodent models” (Bioorg Med Chem Lett, 2009)
